Seven compounds from ChEMBL document CHEMBL1140339, “Spiro and dispiro-1,2,4-trioxolanes as antimalarial peroxides: charting a workable structure-activity relationship using simple prototypes” (J Med Chem, 2005) can be followed below.

Series [1] is described as follows: Plasma half life period after intravenous administration ( 20 mg/kg ). The following applies: rat.
Series [2] is described as follows: Plasma clearance after intravenous administration of 20 mg/kg. The conditions noted are these: rat.
Series [3] in a line: Volume distribution after intravenous administration of 20 mg/kg. The conditions noted are these: rat, in vivo.
Series [4] in a line: Plasma clearance after intravenous administration of 10 mg/kg. The following applies: rat.
Series [5] in a line: Volume distribution after intravenous administration of 10 mg/kg. The conditions noted are these: rat, in vivo.
The subject of series [6] is Mus musculus. The series can be described thus: Survival of mice to 30-day postinfection with Plasmodium berghei upon 10 mg/kg upon subcutaneous dose was determined. The format is functional. The method, boiled down: (§1)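 P. berghei-infected MORO mice, groups of three, treated 1 day postinfection with a single dose (100 or 10 mg/kg, po or sc) dissolved or suspended in 3% ethanol/7% Tween-80. Activity is percent reduction in parasitemia on day 3 postinfection versus untreated controls. Survival time is compared with an untreated control group. Individual measurements generally differed by less than 10%.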

A short description of series [7]: Bioavailability obtained after oral administration of 30 mg/kg (n=1). The format is ADME, organism-based, Mus musculus. The following applies: in vivo. In short, it runs like this: (§2)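 Conscious, free-moving rats (n = 3 per group) were jugular- and carotid-cannulated the day before dosing under isoflurane, then fasted overnight. The iv dose was a 5 min jugular infusion in aqueous 0.1 M Captisol (10, 20 or 30 mg/kg). The oral dose was given by gavage as a suspension in 0.5% CMC/0.4% polysorbate 80/0.5% benzyl alcohol/0.9% NaCl (30, 50 or 80 mg/kg). Carotid blood was sampled over 7 h and plasma was obtained by centrifugation.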

Series [8] has as its system Mus musculus. Description: Antimalarial activity (10 mg/kg, subcutaneously) given 1 day post infection of mice (Mus musculus) with Plasmodium berghei is its ability to reduce parasitemia on day 3 post infection. The format is functional. The method, boiled down:
as §1

For series [9], the species on record is Mus musculus. The series can be described thus: Effective dose required to reduce the parasitemia in mice by suppressive test after 4 day postinfection. The format is functional. The method, boiled down: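 Peters 4-day suppressive test in P. berghei-infected mice with multiple daily oral doses. ED50/ED90 are given in (mg/kg)/day.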
A short description of series [10]: Plasma half life period after intravenous administration ( 10 mg/kg ). The conditions noted are these: rat.
In series [11] the test system is Mus musculus. The series can be described thus: Survival of mice to 30-day postinfection with Plasmodium berghei upon 10 mg/kg peroral dose was determined. The format is functional. The conditions noted are these: route oral. The method, boiled down:
as §1

Series [12] has as its system Mus musculus. Description: Effective dose required to reduce the parasitemia in mice when compound administered with SSV after 3 day postinfection. The format is functional.
The test system of series [13] is Mus musculus. The series can be described thus: Effective dose required to reduce the parasitemia in mice when compound administered with Tween-80 after 3 day postinfection. The format is functional.
The subject of series [14] is Mus musculus. Description: Antimalarial activity (10 mg/kg, peroral) given 1 day post infection of mice (Mus musculus) with Plasmodium berghei is its ability to reduce parasitaemia on day 3 post infection. The format is functional. The method, boiled down:
as §1

The subject of series [15] is Mus musculus. The series can be described thus: Antimalarial activity (100 mg/kg, subcutaneously) given 1 day post infection of mice (Mus musculus) with Plasmodium berghei is its ability to reduce parasitemia on day 3 post infection. The format is functional. In short, it runs like this:
as §1

The test system of series [16] is Mus musculus. Description: Antimalarial activity (100 mg/kg, peroral) given 1 day post infection of mice (Mus musculus) with Plasmodium berghei is its ability to reduce parasitaemia on day 3 post infection. The format is functional. In short, it runs like this:
as §1

A short description of series [17]: Oral bioavailability (dose 50 mg/kg). The following applies: rat, in vivo.
Series [18] has as its system Mus musculus. The series can be described thus: Survival of mice to 30-day postinfection with Plasmodium berghei upon 100 mg/kg upon subcutaneous dose was determined. The format is functional. In short, it runs like this:
as §1

In series [19] the test system is Mus musculus. Description: Survival of mice to 30-day postinfection with Plasmodium berghei upon 100 mg/kg peroral dose was determined. The format is functional. The conditions noted are these: route oral. The method, boiled down: as §1
Series [20] concerns Plasmodium falciparum. Description: Antiparasitic effect against Plasmodium berghei infected mice (Mus musculus) after 100 mg/kg peroral (T/A Tween-80) dose after 3 days. The format is functional, organism-based. Set-up: dose 100 mg/kg, route oral. The method, boiled down: as §1
A short description of series [21]: Plasma half life period after intravenous administration ( 30 mg/kg ). The format is ADME, organism-based, Mus musculus. On the set-up: dose 30 mg/kg, route intravenous. The method, boiled down: as §2
Series [22] concerns Plasmodium falciparum. The series can be described thus: Antiparasitic effect against Plasmodium berghei infected mice (Mus musculus) after 100 mg/kg peroral (SSV) dose after 3 days. The format is functional. The conditions noted are these: route oral.
Series [23] can be described thus: Volume distribution after intravenous administration of 30 mg/kg. The format is ADME, organism-based, Mus musculus. On the set-up: dose 30 mg/kg, route intravenous. The conditions noted are these: in vivo. The method, boiled down: as §2
In series [24] the test system is Plasmodium falciparum. The series can be described thus: Anti-parasitic effect against Plasmodium berghei in mice (Mus musculus) after 4 days at 100 mg/kg/day (T/A Tween 80) peroral dose in Peters suppressive assay. The format is functional, organism-based. Set-up: route oral.
Series [25] is described as follows: Bioavailability obtained after oral administration of 80 mg/kg. The conditions noted are these: in vivo. The format is ADME, organism-based, Mus musculus. The method, boiled down: as §2
A short description of series [26]: Plasma clearance after intravenous administration of 30 mg/kg. The format is ADME, organism-based, Mus musculus. On the set-up: dose 30 mg/kg, route intravenous. The method, boiled down:
as §2

The subject of series [27] is Plasmodium falciparum. The series can be described thus: In vitro inhibition of chloroquine-sensitive Plasmodium falciparum NF54. The format is functional, organism-based.
Series [28] relates to Plasmodium falciparum. The series can be described thus: In vitro inhibition of chloroquine-resistant Plasmodium falciparum K1. The format is functional, organism-based.
Series [29] is described as follows: Plasma half life period after intravenous administration ( 20 mg/kg). The following applies: rat, in vivo.
The subject of series [30] is Mus musculus. Description: Survival of mice to 30-day postinfection with Plasmodium berghei upon 10 mg/kg upon peroral dose was determined. The format is functional. The conditions noted are these: route oral. The method, boiled down: as §1

The term half-life denotes how long it takes for the measured level to halve. High values mean slow loss, low ones fast loss. Broadly, the clearance is the volume of plasma or blood freed of the substance per unit of time. High values mean efficient removal, low ones inefficient removal. As a reminder, the Vd is a proportionality between amount in the body and measured concentration, not a real space. Usually bioavailability stands for the share of a dose that reaches the circulation, judged against a reference dose that is usually intravenous. A low value points to poor availability. A word on the IC50: it is the concentration needed to halve the response being measured. A lower IC50 goes with greater potency in that assay.

Structures are written as SMILES. Values after ≈ are worked out from the molar mass of the structure shown.

`C[C@H]1[C@@H](O)O[C@@H]2O[C@@]3(C)CC[C@H]4[C@H](C)CC[C@@H]1[C@@]24OO3` [ARTENIMOL] displayed a half-life in [1] of 0.433 h. The compound further showed a clearance in [2] of 72 mL/min/kg. Further, the volume of distribution (Vd) in [3] (read-out: Vd) turned out to be 3 L/kg.
The compound `c1ccc(C2CCC3(CC2)OOC2(O3)C3CC4CC(C3)CC2C4)cc1` (stereo not given) displayed a clearance in [4] of 33 mL/min/kg. In [5], this compound had a Vd of 5 L/kg. The Survival in the series on Mus musculus [6] worked out at 17.1 days; with Mus musculus [11], 12.6 days. The compound further gave a bioavailability in [7] of 9.5%. The compound further came in with a Reduction in the series on Mus musculus [8] of 99.92%. The ED90 in the series listed under Mus musculus [9] is on record as 2.6 (mg/kg)/day; in the series with Mus musculus [12], 5.7 (mg/kg)/day; in the series on Mus musculus [13], 3.2 (mg/kg)/day. The compound further yielded a half-life in series [10] of 1.62 h.
`CO[C@H]1O[C@@H]2O[C@@]3(C)CC[C@H]4[C@H](C)CC[C@@H]([C@H]1C)[C@@]24OO3` came in with a clearance in [4] of 114 mL/min/kg. Moreover, the Vd in series [5] stood at 8 L/kg. Moreover, the Reduction with Mus musculus [14] is 98%; in the series on Mus musculus [15] it was greater than 99.99%; with Mus musculus [8], 99.78%; in the series with Mus musculus [16], 99.95%. Also, the ED50 is recorded as 3.1 (mg/kg)/day in the series filed under Mus musculus [9], 2.7 (mg/kg)/day with Mus musculus [12] and 2 (mg/kg)/day with Mus musculus [13]. The compound further showed a bioavailability in series [17] of 1.4%. For the same compound, in series [10], the half-life came out at 0.867 h. Further, the Survival in the series with Mus musculus [18] and in the series with Mus musculus [19] was 14.7 days throughout. The ED90 in the series on Mus musculus [12] is 6.2 (mg/kg)/day; with Mus musculus [13], 4.3 (mg/kg)/day.
For `CC1(C)COC2(CCC3(CC2)OOC2(O3)C3CC4CC(C3)CC2C4)OC1` (stereo not given), the figures for the Survival in the series with Mus musculus [6] and in the series with Mus musculus [11] were 18 days and 11.4 days, respectively. For the same compound, the EC50 in the series with Plasmodium falciparum [20] is reported as 1.5 (mg/kg)/day; in the series on Plasmodium falciparum [24] it was 1.8 (mg/kg)/day. Further, the Reduction in the series with Mus musculus [8] is greater than 99.99%. In [21], this compound had a half-life of 2.58 h. In the series on Plasmodium falciparum [22], the EC90 is 6.2 (mg/kg)/day. For the same compound, the Vd in [23] came out at 18 L/kg. For the same compound, in [25], the bioavailability is 0.73%. Further, in [26], the clearance is 83 mL/min/kg.
On to `O=C1CCC2(CC1)OOC1(O2)C2CC3CC(C2)CC1C3` (stereo not given), for which the Reduction was 94% in the series with Mus musculus [14], greater than 99.99% in the series with Mus musculus [15], 99.7% in the series with Mus musculus [8] and greater than 99.99% in the series with Mus musculus [16]. For the same compound, the Survival in the series with Mus musculus [6] is 8.6 days; in the series with Mus musculus [18], 30 days; in the series with Mus musculus [19], 10.7 days; with Mus musculus [30] it was 7.1 days. Further, the half-maximal inhibitory concentration (IC50) in the series with Plasmodium falciparum [27] came out at 0.73 ng/mL (≈ 2.62 nM); in the series with Plasmodium falciparum [28], 0.48 ng/mL (≈ 1.72 nM). Besides, the ED50 was 1.5 (mg/kg)/day in the series listed under Mus musculus [9], 8.7 (mg/kg)/day with Mus musculus [12] and 3.5 (mg/kg)/day in the series on Mus musculus [13]. The ED90 in the series listed under Mus musculus [9] is 6.1 (mg/kg)/day; in the series with Mus musculus [12], 12 (mg/kg)/day; with Mus musculus [13], 7 (mg/kg)/day. The compound also registered a T1/2 in series [29] of 1.95 h. This compound also yielded a volume of distribution (Vd) in series [3] of 12 L/kg.
As for `CCOC(=O)N1CCC2(CC1)OOC1(O2)C2CC3CC(C2)CC1C3` (stereo not given), the clearance in series [4] is 47 mL/min/kg. The distribution volume (Vd) in series [5] worked out at 23 L/kg. Further, the results for the Reduction in the series with Mus musculus [14] and in the series with Mus musculus [8] were 99.5% and 99.9%, respectively. For the same compound, the Survival in the series with Mus musculus [6] was determined as 8.9 days; with Mus musculus [11], 7.7 days. The 50% inhibitory concentration (IC50) in the series with Plasmodium falciparum [27] worked out at 0.57 ng/mL (≈ 1.69 nM); in the series with Plasmodium falciparum [28] it was 0.29 ng/mL (≈ 0.859 nM). Further, the ED90 in the series listed under Mus musculus [9] is recorded as 2 (mg/kg)/day; with Mus musculus [13], 5.5 (mg/kg)/day. This compound displayed a bioavailability in series [17] of 1.5%. Further, in series [10], the half-life was found to be 5.73 h.
Consider `C1CCC2(CC1)OOC1(O2)C2CC3CC(C2)CC1C3` (stereo not given), for which the Reduction was 94% with Mus musculus [14], greater than 99.99% in the series on Mus musculus [15], greater than 99.99% with Mus musculus [8] and greater than 99.99% with Mus musculus [16]. The results for the Survival in the series on Mus musculus [18], in the series with Mus musculus [19] and in the series with Mus musculus [30] were 28 days, 14.3 days and 7.2 days, respectively.
